This is a sample that favours compounds with a hit; in the whole collection about 5.9% have one here.
MT1-MMP txn act: activates MT1-MMP transcription; HT1080 MT1-MMP promoter luciferase reporter, luminescence, overnight; stronger effect = higher value; 86,000 compounds, 0.16% hits; activation factor at 10 µM; AID 750;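 active = activation factor of at least 2 for MT1-MMP transcription at 10 µM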
HUVEC prolif 384: blocks proliferation of human endothelial cells. AID 648. 86,000 compounds, 1.1% hits. HUVEC proliferation, CellTiter-Glo luminescence, 72 h; stronger effect = lower value. viability, % at 10 µM (by protocol);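 active = viability at or below 30%; inactive = viability above 30%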;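 note: 100% = median luminescence of DMSO-only cell control wells on each plate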
Jurkat tox 60K: reduces viability or proliferation of Jurkat cells; 56,000 compounds, 1.2% hits; inhibition, % at 4 µM; Jurkat E6.1 viability, ATP luminescence, 48 h;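 active = inhibition above the mean inhibition of all tested compounds plus 3 SD, cut at about 28% in these data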
PTK2B oligo ant: Pyk2 (human) oligomerization antagonism; Q293 cells, Pyk2 FERM NanoBiT luminescence; stronger effect = lower value; z-score (the deposit names both 25 µM and 10 µM); 99,000 compounds, 0.83% hits; AID 1347419;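 active = Z-score of -3 or lower, scaled per plate to the spread of control and sample wells; inactive = z-score above -3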;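 note: negative z-score means lost luminescence so less FERM oligomerization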
Target sequence (Q14289 whole entry, looked up): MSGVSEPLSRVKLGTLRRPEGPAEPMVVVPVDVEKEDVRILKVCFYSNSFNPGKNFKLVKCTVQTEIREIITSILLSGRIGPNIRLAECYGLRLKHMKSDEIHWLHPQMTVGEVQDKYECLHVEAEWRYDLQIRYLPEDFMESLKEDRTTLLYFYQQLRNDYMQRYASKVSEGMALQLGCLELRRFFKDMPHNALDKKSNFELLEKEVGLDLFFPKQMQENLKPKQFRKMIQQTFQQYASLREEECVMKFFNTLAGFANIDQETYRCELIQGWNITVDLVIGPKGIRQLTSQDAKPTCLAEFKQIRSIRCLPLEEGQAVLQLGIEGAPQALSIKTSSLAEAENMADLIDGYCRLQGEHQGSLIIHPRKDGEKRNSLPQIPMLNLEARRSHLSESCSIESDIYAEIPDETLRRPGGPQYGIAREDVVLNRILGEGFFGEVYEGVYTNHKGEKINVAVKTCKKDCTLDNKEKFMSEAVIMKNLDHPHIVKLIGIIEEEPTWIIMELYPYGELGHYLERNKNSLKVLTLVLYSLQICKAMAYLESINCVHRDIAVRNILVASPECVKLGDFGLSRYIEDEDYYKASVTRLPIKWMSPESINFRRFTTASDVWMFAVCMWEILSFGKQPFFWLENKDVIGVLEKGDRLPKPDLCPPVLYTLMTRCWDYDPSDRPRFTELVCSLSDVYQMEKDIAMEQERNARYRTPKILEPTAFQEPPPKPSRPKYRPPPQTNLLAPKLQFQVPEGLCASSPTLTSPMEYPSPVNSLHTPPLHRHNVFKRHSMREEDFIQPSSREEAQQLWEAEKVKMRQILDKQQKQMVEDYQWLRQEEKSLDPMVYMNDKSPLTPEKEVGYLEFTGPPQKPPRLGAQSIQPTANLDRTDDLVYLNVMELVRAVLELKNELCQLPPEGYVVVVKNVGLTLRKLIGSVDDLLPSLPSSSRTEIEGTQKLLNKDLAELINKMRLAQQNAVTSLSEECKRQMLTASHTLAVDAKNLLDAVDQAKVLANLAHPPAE
Fibroblast inh: blocks proliferation of human lung fibroblasts; viability, % at 10 µM; LL 47 human lung fibroblast viability, ATP luminescence; stronger effect = lower value; 85,000 compounds, 1.1% hits;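 active = viability at or below 50% in the single dose screen; inactive = viability above 50%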;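 note: compound exposure lasted 72 h before the ATP readout; 100% = median luminescence of untreated cell-only wells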
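Material: human LL 47 lung fibroblast cells; quantity: 1,150 cells/well; medium: IMEM plus 15% FBS; doses: 0.1% DMSO in all compound wells; timing: overnight attachment after seeding, then 72 h compound exposure at 37 °C; detection: CellTiter-Glo luminescence; measure: % viability of median cell-only signal; controls: cell-only wells, no compound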
H69AR inhibit: growth inhibitors of human H69AR lung tumor cells | H69AR lung tumor viability, ATP luminescence, 72 h; stronger effect = lower value | viability, % at 10 µM | 85,000 compounds, 6% hits | AID 598;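 active = viability at or below 40%; inactive = viability above 40%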;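 note: multidrug resistant small cell line overexpressing MRP-1 efflux transporter; 100% = mean luminescence of untreated control wells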
Starred values were filed as active, the others as inactive; / = no result given.

SMILES	MT1-MMP txn act	HUVEC prolif 384	Jurkat tox 60K	PTK2B oligo ant	Fibroblast inh	H69AR inhibit
Cc1c(-n2cc(C(=O)c3cc(Br)ccc3O)cc(C#N)c2=O)c(=O)n(-c2ccccc2)n1C	/	/	/	0	/	/
O=C1CSC(=S)N1CC1CCCO1 (centres undefined)	0.8	95	4	-0.32	93	20*
CCN1C(=O)CSc2ccc(C(=O)NCc3ccc(OC)cc3)cc21	1.1	101	/	0.63	100	87
CC1(C)COC(c2ccc(F)c([N+](=O)[O-])c2)=N1	/	/	/	-0.54	/	/
CNCCCCOc1ccccc1-c1ccccc1	/	/	/	0.37	/	/
COc1ccc(-c2cc(C(F)(F)F)nc(N3CCN(c4ccc(F)cc4)CC3)n2)cc1OC	/	68	/	1.3	94	17*
Cn1c(/C=C/c2ccc([N+](=O)[O-])o2)nc2ccccc2c1=O	0.1	16*	/	-0.02	5.2*	-0.5*
Cc1ccc(S(=O)(=O)/N=C(\CSC(N)=O)Nc2ccccc2)cc1	1.1	96	/	0.57	96	24*
O=C(CN1CCOCCOCCOCCOCC1)Nc1ccccc1	1.4	92	/	0.79	107	94
COc1cc(-c2nnc(Sc3ccc(C(F)(F)F)cc3[N+](=O)[O-])o2)cc(OC)c1OC	1	72	/	-0.3	83	1.0*
CCN(CC)S(=O)(=O)c1ccc(NC2=NS(=O)(=O)c3ccccc32)cc1	1.3	90	/	-0.61	108	83
CCOc1ccc(N=C2NC(=O)S/C2=C\c2ccc(Cl)cc2)cc1	/	/	/	0.42	/	/
Cc1ccc2cc(CN(Cc3nnnn3C3CCCCC3)CC3CCCO3)c(=O)[nH]c2c1 (centres undefined)	1.2	99	-5	-0.6	95	56
Cc1c(C(=O)OCC(C)C)[nH]c2c1C(=O)CC(c1ccco1)C2 (centres undefined)	0.4	44	99*	/	51	17*
CCOc1ccccc1-c1nc(-c2ccc(NC(=O)Cc3ccc(OC)cc3)cc2)no1	1.1	20*	5	-0.32	65	11*
O=[N+]([O-])c1nn(-c2ccc3c(c2)OCCO3)n(O)c1=Nc1ccc(Cl)cc1	/	/	/	-3.4*	/	/
CC(C)(C)c1cc(NC(=O)c2cccnc2)no1	1.7	95	-6	0.26	98	106
NC(=S)N/N=C/c1ccc(-c2cc(Cl)ccc2Cl)o1	/	/	/	-3*	/	/
CCCOc1ccc(-c2nnn(CC(=O)Nc3cccc(C(=O)OC)c3)n2)cc1	1	105	-4	0.55	76	38*
O=C(Nc1ccc(Cl)cc1)NC1CCCCC1Cc1ccco1 (centres undefined)	1.2	61	/	-2.1	96	6.6*
CCc1c2c(nc3ccc(OC)cc13)OC(C)C2 (centres undefined)	1.3	/	/	/	/	/
CCOC(=O)c1[nH]c2c(c1C)C(=O)CC(c1ccc(OC)c(OC)c1)C2 (centres undefined)	/	93	/	1.8	96	98
CCN(CC)c1ccc(Nc2nc(N3CCOCC3)c3ccccc3n2)cc1	1.3	81	/	-0.28	88	32*
CN(C)c1ccc(NC(=O)CSc2nc(N)c(C(=O)Nc3ccc(N(C)C)cc3)s2)cc1	1.8	94	/	0.05	88	83
CCCC(C)NC1=NCCCCC1 (centres undefined)	1.1	87	/	-0.09	98	98
SMILES	MT1-MMP txn act	HUVEC prolif 384	Jurkat tox 60K	PTK2B oligo ant	Fibroblast inh	H69AR inhibit
CCOc1ccc2nc(NC(=O)Nc3cccs3)sc2c1	1.9	60	-4	/	89	35*
CC1CCN(C(=O)CCCOc2ccc(Cl)cc2)CC1	1.3	96	/	1.5	101	87
O=C(Cn1c(=O)oc2cc(S(=O)(=O)N3CCCC3)ccc21)Nc1cccc(C(F)(F)F)c1	0.9	92	20	-0.06	99	38*
N#Cc1cc(C(=O)c2cc(Br)ccc2O)cn(C2CCCCC2)c1=O	1.2	98	/	-2.9	93	13*
CC1CCCCC1NC(=O)COC(=O)c1ccc(N(C)C)cc1 (centres undefined)	/	/	/	-3.1*	/	/
COc1ccccc1NC(=O)Cn1nnc(-c2ccccc2NS(=O)(=O)c2ccccc2)n1	/	/	/	-2.1	/	/
COC(=O)[C@@H]1C[C@@]2(O)[C@@H](O)[C@@H](O)[C@@H](O)C[C@H]2N1Cc1cc(OC)cc(OC)c1	1.1	/	/	/	/	/
